What was measured:
Mus musculus [1] = assay: Effective dose required for inhibition of tetrabenazine-induced ptosis in mouse by peroral administration; Values ranges from 12-25; settings: po
[2] = target: T1, Adrenergic receptor alpha-1 (Rattus norvegicus, UniProt P15823+P23944+P43140); assay: Ability to displace [3H]prazosin from alpha-1 adrenergic receptor in rat brain homogenates in vitro; assay type: tissue-based
T1 sequence (P15823 whole entry): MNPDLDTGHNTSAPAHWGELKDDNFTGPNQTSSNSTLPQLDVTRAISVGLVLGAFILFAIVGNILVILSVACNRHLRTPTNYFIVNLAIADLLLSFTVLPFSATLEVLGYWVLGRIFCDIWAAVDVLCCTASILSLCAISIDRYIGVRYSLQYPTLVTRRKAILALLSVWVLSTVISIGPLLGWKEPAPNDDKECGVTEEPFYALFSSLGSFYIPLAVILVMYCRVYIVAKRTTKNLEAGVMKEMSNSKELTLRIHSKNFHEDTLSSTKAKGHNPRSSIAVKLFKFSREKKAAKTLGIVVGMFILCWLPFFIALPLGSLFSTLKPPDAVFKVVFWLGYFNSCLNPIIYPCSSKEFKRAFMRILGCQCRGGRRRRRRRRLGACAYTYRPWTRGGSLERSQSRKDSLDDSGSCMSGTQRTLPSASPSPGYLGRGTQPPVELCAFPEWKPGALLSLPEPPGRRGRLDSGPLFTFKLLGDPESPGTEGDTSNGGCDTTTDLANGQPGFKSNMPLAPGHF
T1 sequence (P23944 whole entry): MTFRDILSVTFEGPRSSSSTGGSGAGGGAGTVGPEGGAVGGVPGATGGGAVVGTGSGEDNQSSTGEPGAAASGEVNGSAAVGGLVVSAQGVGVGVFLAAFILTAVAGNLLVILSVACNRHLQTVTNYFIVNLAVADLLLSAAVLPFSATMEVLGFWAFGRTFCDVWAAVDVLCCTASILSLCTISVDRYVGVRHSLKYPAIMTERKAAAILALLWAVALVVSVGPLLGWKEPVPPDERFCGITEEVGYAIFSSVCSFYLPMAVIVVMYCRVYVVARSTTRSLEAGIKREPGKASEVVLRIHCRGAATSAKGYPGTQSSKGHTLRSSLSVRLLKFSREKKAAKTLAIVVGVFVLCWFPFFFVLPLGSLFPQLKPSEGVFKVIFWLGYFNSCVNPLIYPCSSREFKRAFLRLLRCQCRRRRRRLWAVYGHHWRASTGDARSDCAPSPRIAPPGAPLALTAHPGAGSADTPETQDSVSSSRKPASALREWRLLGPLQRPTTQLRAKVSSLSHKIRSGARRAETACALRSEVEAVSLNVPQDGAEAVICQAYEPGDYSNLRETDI
T1 sequence (P43140 whole entry): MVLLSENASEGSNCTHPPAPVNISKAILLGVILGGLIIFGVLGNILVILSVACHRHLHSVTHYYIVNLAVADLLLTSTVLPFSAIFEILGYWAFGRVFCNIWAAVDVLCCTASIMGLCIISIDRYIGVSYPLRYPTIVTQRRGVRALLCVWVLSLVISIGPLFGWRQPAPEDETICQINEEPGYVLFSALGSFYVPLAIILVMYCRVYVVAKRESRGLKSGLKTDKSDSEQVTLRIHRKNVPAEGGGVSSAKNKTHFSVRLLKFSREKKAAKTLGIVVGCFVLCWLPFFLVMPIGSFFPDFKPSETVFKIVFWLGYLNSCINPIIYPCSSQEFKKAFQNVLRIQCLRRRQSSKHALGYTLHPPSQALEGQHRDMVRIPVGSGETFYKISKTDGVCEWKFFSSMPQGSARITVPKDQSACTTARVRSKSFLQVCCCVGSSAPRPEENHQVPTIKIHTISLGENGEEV
Outline: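 Rat brain cortex membranes in 50 mM Tris pH 7.7, washed at 48000g, final resuspension 150 volumes. Incubated with 0.03 nM [3H]prazosin and graded test concentrations for 90 min at 25 °C. Unlabeled phentolamine (10 μM) defined nonspecific binding. Filtered on GF/B, scintillation counted. Triplicate assays; IC50 from logit plot converted to apparent Ki via Cheng–Prusoff.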

Rattus norvegicus [3] = species: Rattus norvegicus; assay: Inhibition of [3H]norepinephrine uptake into rat brain synaptosomes in vitro;Values ranges from :20-180; assay type: functional
Outline: (§1)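 Male Sprague–Dawley rat (180–240 g) cortex (NE, 5-HT) or striatum (DA) crude P2 synaptosomes in 0.32 M sucrose. Preincubated 5 min at 25 °C with drug in Krebs–Ringer phosphate containing ascorbate, EDTA, nialamide; 0.1 μM final [3H]amine added for 5 min. Stopped by cold saline and GF/B filtration; nonspecific uptake at 4 °C. IC50 with 95% limits computed.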

Rattus norvegicus [4] = species: Rattus norvegicus; assay: Inhibition of [3H]5-HT uptake into rat brain synaptosomes in vitro Values ranges from: 0.3-0.5; assay type: functional
Outline: as §1

Mus musculus [5] = assay: Effective dose required to antagonise clonidine-induced antinociception(ACA) in mouse by peroral administration at maximum response 100.; assay type: functional
Rattus norvegicus [6] = species: Rattus norvegicus; assay: Inhibition of [3H]-dopamine uptake into rat brain synaptosomes in vitro;Values ranges from :18-39; assay type: functional
Outline: as §1

Rattus norvegicus [7] = species: Rattus norvegicus; assay: Inhibition of [3H]norepinephrine uptake into rat brain synaptosomes in vitro;Value ranges from:1.9-4.4; assay type: functional
Outline: as §1

Rattus norvegicus [8] = species: Rattus norvegicus; assay: Inhibition of [3H]dopamine uptake into rat brain synaptosomes in vitro;Value ranges from:2.5-4.5; assay type: functional
Outline: as §1

Mus musculus [9] = assay: Effective dose required for inhibition of tetrabenazine-induced ptosis in mouse by peroral administration at maximum response 30.; assay type: functional
Rattus norvegicus [10] = species: Rattus norvegicus; assay: Inhibition of [3H]5-HT uptake into rat brain synaptosomes in vitro;Value ranges from:0.2-0.8; assay type: functional
Outline: as §1

Mus musculus [11] = assay: Effective dose required to antagonise clonidine-induced antinociception(ACA) in mouse by peroral administration;Values ranges from: 15-86; assay type: functional; settings: po

Structure (SMILES) | ED50 (Mus musculus [1]) | Ki [2] | IC50 (Rattus norvegicus [3]) | IC50 (Rattus norvegicus [4]) | Inhibition (Mus musculus [5]) | IC50 (Rattus norvegicus [6]) | IC50 (Rattus norvegicus [7]) | IC50 (Rattus norvegicus [8]) | Inhibition (Mus musculus [9]) | IC50 (Rattus norvegicus [10]) | ED50 (Mus musculus [11])
CC1=C(CC2=NCCN2)CCc2ccccc21.Cl | 18 mg/kg | 148 nM | 60000 nM | 400 nM | 50% | 26000 nM |  |  |  |  | 
C1=C(CC2=NCCN2)CCc2ccccc21.Cl [NAPAMEZOLE HYDROCHLORIDE] |  | 78 nM |  |  |  |  | 2900 nM | 3300 nM | 35% | 400 nM | 36 mg/kg

Reference: ChEMBL document CHEMBL1123816, “Synthesis and antidepressant properties of novel 2-substituted 4,5-dihydro-1H-imidazole derivatives” (J Med Chem, 1987)
